Results reported in ChEMBL document CHEMBL3232879, “4,5,6,7-Tetrahydro-isoxazolo-[4,5-c]-pyridines as a new class of cytotoxic Hsp90 inhibitors” (Eur J Med Chem, 2014).
Activity calls are given as the source filed them. The calls are words filed in the database; no cut-off is given here.

Key:
[1] = target: Heat shock protein HSP 90-alpha (Homo sapiens, UniProt P07900); assay: Displacement of GM-FTC from Hsp90-alpha (unknown origin) after 4 hrs by fluorescence polarization assay
NCI-H460 = assay: Cytotoxicity against human NCI-H460 cells assessed as growth inhibition after 72 hrs by sulforhodamine B assay; assay type: functional, cell-based; conditions: NCI-H460, 72 h
Outline: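 Log-phase NCI-H460 cells seeded, drug added 24 h later, exposed 72 h. Survival read by sulforhodamine B staining. IC50 fitted by curve analysis as the concentration halving cell number relative to untreated controls.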

K562 [2] = assay: Cell cycle arrest in human K562 cells assessed as accumulation at G1 phase at 1 uM after 24 hrs by propidium iodide staining-based flow cytometric analysis; assay type: functional
Outline: (§1)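 K562 cells exposed for 24 h, then washed once in ice-cold PBS. Resuspended at 1×10^6 cells/mL in a hypotonic solution of propidium iodide in 0.1% sodium citrate with 0.03% (v/v) Nonidet P-40 for 30 min. Filtered through nylon cloth, then single-parameter DNA fluorescence histograms read by flow cytometry. Cell-cycle phase distribution obtained by modelling, with untreated cells as control.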

K562 [3] = assay: Cytotoxicity against human K562 cells assessed as growth inhibition after 72 hrs by trypan blue exclusion assay; assay type: functional, cell-based; conditions: for IC50: K562, 72 h
Outline: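 K562 cells, 2×10^5 per well in 1 mL complete medium, exposed to a range of drug concentrations. Cells stained with trypan blue and counted on a hemocytometer; dye-uptaking cells scored nonviable. Viable count expressed as percent of control proliferation; IC50 is the concentration giving 50% growth inhibition. Methods give 48 h incubation, table footnote 72 h exposure.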

K562 [4] = assay: Cell cycle arrest in human K562 cells assessed as reduction of S phase fraction at 1 uM after 24 hrs by propidium iodide staining-based flow cytometric analysis; assay type: functional; outline: as §1
K562 [5] = assay: Induction of apoptosis in human K562 cells assessed as hypoploid nuclei accumulated in sub-G0-G1 phase after 72 hrs by propidium iodide staining-based fluorescence microscopic analysis; conditions: K562, 72 h
K562 [6] = assay: Cell cycle arrest in human K562 cells assessed as accumulation at G1 phase at 75 uM after 24 hrs by propidium iodide staining-based flow cytometric analysis; assay type: functional; outline: as §1
K562 [7] = assay: Cell cycle arrest in human K562 cells assessed as reduction of S phase fraction at 75 uM after 24 hrs by propidium iodide staining-based flow cytometric analysis; assay type: functional; outline: as §1
K562 [8] = assay: Cell cycle arrest in human K562 cells assessed as reduction of S phase fraction at 10 uM after 24 hrs by propidium iodide staining-based flow cytometric analysis; assay type: functional; outline: as §1
K562 [9] = assay: Cell cycle arrest in human K562 cells assessed as accumulation at G1 phase at 10 uM after 24 hrs by propidium iodide staining-based flow cytometric analysis; assay type: functional; outline: as §1

SMILES	IC50 [1]	IC50 (NCI-H460)	further results
CCOC(=O)c1noc2c1CN(C(=O)c1cc(Cl)c(O)cc1O)CC2	160 nM	> 20000 nM	–
CCOC(=O)c1noc2c1CN(C(=O)c1ccc(O)cc1O)CC2	3900 nM	> 20000 nM	–
CCNC(=O)c1noc2c1CN(Cc1cc(Cl)c(O)cc1O)CC2	1400 nM	> 20000 nM	–
COC(=O)c1noc2c1CN(C(C)=O)CC2	> 100000 nM	> 1000 nM	–
C=CCNC1=C2C[C@@H](C)C[C@H](OC)[C@H](O)[C@@H](C)/C=C(\C)[C@H](OC(N)=O)[C@@H](OC)/C=C\C=C(/C)C(=O)NC(=CC1=O)C2=O [TANESPIMYCIN]	–	–	Activity (K562 [2]): Active; IC50 (K562 [3]): 150 nM; Activity (K562 [4]): Active; AC50 (K562 [5]): 3100 nM
CCNC(=O)c1noc2c1CN(C(=O)c1cc(C(C)C)c(OC(C)=O)cc1OC(C)=O)CC2	–	230 nM	–
CC(C)c1cc(C(=O)N2CCc3onc(C(=O)NCCN4CCOCC4)c3C2)c(O)cc1O	54 nM	190 nM	–
CCNC(=O)c1noc2c1CN(C(=O)c1ccc(O)cc1O)CC2	1200 nM	> 20000 nM	–
CC(C)c1cc(C(=O)N2CCc3onc(C(=O)NCCCl)c3C2)c(O)cc1O	34 nM	200 nM	–
CCNC(=O)c1noc2c1CN(C(=O)Nc1cc(C(C)C)c(O)cc1O)CC2	> 100000 nM	> 1000 nM	–
CC(C)c1cc(C(=O)N2CCc3onc(C(=O)NC4CCCC4)c3C2)c(O)cc1O	68 nM	900 nM	–
CCNC(=O)c1noc2c1CN(C(=O)c1cc(Cl)c(O)cc1O)CC2	110 nM	9700 nM	Activity (K562 [6]): Active; growth inhibition (GI) (K562 [3]): Dose-dependent effect; IC50 (K562 [3]): 32600 nM; Activity (K562 [7]): Active; AC50 (K562 [5]): > 100000 nM
CCOC(=O)c1noc2c1CN(C(=O)c1cc(C(C)C)c(O)cc1O)CC2	100 nM	870 nM	–
CCNC(=O)c1noc2c1CN(C(=O)c1cc(C(C)C)c(O)cc1O)CC2	29 nM	450 nM	growth inhibition (GI) (K562 [3]): Dose-dependent effect; IC50 (K562 [3]): 720 nM; Activity (K562 [8]): Active; Activity (K562 [9]): Active; AC50 (K562 [5]): 5400 nM
CCNC(=O)c1noc2c1CN(C(=O)Nc1cc(Cl)c(O)cc1O)CC2	> 100000 nM	> 1000 nM	–
